Measurements taken from ChEMBL document CHEMBL3414565, “Discovery of novel AHLs as potent antiproliferative agents” (Eur J Med Chem, 2015).

How the values were obtained:
MCF7 [1] = test: Induction of apoptosis in human MCF7 cells assessed as early apoptotic cells at 2 uM after 24 hrs by annexin V-FITC/propidium iodide staining-based flow cytometry (reference value: 4.5%); format: functional
Summary of the method: (§1)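 MCF-7 cells were plated at 5.0 × 10^6 cells/mL and held 12 or 24 h at 37 °C. Exponentially growing cells then received complete medium (blank) or compound at 0, 2, 4 or 8 for 12 or 24 h. Harvested cells were stained with Annexin V-FITC/PI and analysed by flow cytometry. Quadrants were scored as live, early apoptotic (annexin+/PI−), late apoptotic (double positive) and damaged (PI+ only).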

MCF7 [2] = test: Induction of apoptosis in human MCF7 cells assessed as early apoptotic cells at 8 uM after 24 hrs by annexin V-FITC/propidium iodide staining-based flow cytometry (reference value: 4.5%); format: functional; summary of the method: as §1
MCF7 [3] = test: Induction of apoptosis in human MCF7 cells after 12 to 24 hrs by annexin V-FITC/propidium iodide staining-based flow cytometry; format: functional, cell-based; summary of the method: as §1
MCF7 [4] = test: Cell cycle arrest in human MCF7 cells assessed as accumulation at G1/G0 phase at 4 uM after 12 hrs by propidium iodide staining-based flow cytometry (reference value: 60.51%); format: functional
MCF7 [5] = test: Cell cycle arrest in human MCF7 cells assessed as accumulation at S phase at 4 uM after 12 hrs by propidium iodide staining-based flow cytometry (reference value: 26.65%); format: functional
MCF7 [6] = test: Cell cycle arrest in human MCF7 cells assessed as accumulation at G1/G0 phase at 8 uM after 12 hrs by propidium iodide staining-based flow cytometry (reference value: 60.51%); format: functional
MCF7 [7] = test: Cell cycle arrest in human MCF7 cells assessed as accumulation at G2/M phase at 8 uM after 12 hrs by propidium iodide staining-based flow cytometry (reference value: 16.53%); format: functional
MCF7 [8] = test: Cell cycle arrest in human MCF7 cells assessed as accumulation at G1/G0 phase at 2 uM after 24 hrs by propidium iodide staining-based flow cytometry (reference value: 46.77%); format: functional
MCF7 [9] = test: Cell cycle arrest in human MCF7 cells assessed as accumulation at S phase at 2 uM after 24 hrs by propidium iodide staining-based flow cytometry (reference value: 40.08%); format: functional
MCF7 [10] = test: Cell cycle arrest in human MCF7 cells assessed as accumulation at S phase at 4 uM after 24 hrs by propidium iodide staining-based flow cytometry (reference value: 40.08%); format: functional
MCF7 [11] = test: Cell cycle arrest in human MCF7 cells assessed as accumulation at G2/M phase at 4 uM after 24 hrs by propidium iodide staining-based flow cytometry (reference value: 16.27%); format: functional
MCF7 [12] = test: Cell cycle arrest in human MCF7 cells assessed as accumulation at G1/G0 phase at 8 uM after 24 hrs by propidium iodide staining-based flow cytometry (reference value: 46.77%); format: functional
MCF7 [13] = test: Cell cycle arrest in human MCF7 cells assessed as accumulation at G2/M phase after 12 to 24 hrs by propidium iodide staining-based flow cytometry; format: functional
[14] = Cytotoxicity against human GES-1 cells after 72 hrs by MTT assay; format: cell-based; conditions: GES1, 72 h
MCF7 [15] = test: Induction of apoptosis in human MCF7 cells assessed as viable cells at 2 uM after 12 hrs by annexin V-FITC/propidium iodide staining-based flow cytometry (reference value: 85.4%); format: functional; conditions: MCF7, 12 h, read-out: Activity; summary of the method: as §1
MCF7 [16] = test: Induction of apoptosis in human MCF7 cells assessed as necrotic cells at 4 uM after 12 hrs by annexin V-FITC/propidium iodide staining-based flow cytometry (reference value: 4.7%); format: functional; summary of the method: as §1
MCF7 [17] = test: Induction of apoptosis in human MCF7 cells assessed as viable cells at 4 uM after 12 hrs by annexin V-FITC/propidium iodide staining-based flow cytometry (reference value: 85.4%); format: functional; conditions: MCF7, 12 h, read-out: Activity; summary of the method: as §1
MCF7 [18] = test: Induction of apoptosis in human MCF7 cells assessed as late apoptotic cells at 8 uM after 12 hrs by annexin V-FITC/propidium iodide staining-based flow cytometry (reference value: 2.7%); format: functional; summary of the method: as §1
MCF7 [19] = test: Induction of apoptosis in human MCF7 cells assessed as necrotic cells at 8 uM after 12 hrs by annexin V-FITC/propidium iodide staining-based flow cytometry (reference value: 4.7%); format: functional; summary of the method: as §1

Question: Which Activity (MCF7 [1]) does the source give for `O=C(CSC(=S)N[C@H]1CCOC1=O)Nc1ccc(C(=O)/C=C/c2ccccc2Cl)cc1` here?
Answer: The Activity was 16.4%.

Question: And the Activity (MCF7 [2])?
Answer: The Activity was 43.2%.

Question: What about the Activity (MCF7 [3]) of the same molecule?
Answer: Its Activity is “Dose-dependent effect”.

Question: What about the Activity (MCF7 [4]) of the same molecule?
Answer: Its Activity is 58.39%.

Question: What about the Activity (MCF7 [5]) of the same molecule?
Answer: The Activity was 24.4%.

Question: And the Activity (MCF7 [6])?
Answer: The Activity was 46.48%.

Question: And the Activity (MCF7 [7])?
Answer: The Activity was 33.6%.

Question: And the Activity (MCF7 [8])?
Answer: The Activity was 40.44%.

Question: What about the Activity (MCF7 [9]) of the same molecule?
Answer: The Activity was 32.7%.

Question: And the Activity (MCF7 [10])?
Answer: The Activity was 20.43%.

Question: What about the Activity (MCF7 [11]) of the same molecule?
Answer: Its Activity is 47.37%.

Question: And the Activity (MCF7 [12])?
Answer: The Activity was 14.45%.

Question: What about the Activity (MCF7 [13]) of the same molecule?
Answer: The Activity was “Dose-dependent effect”.

Question: And the IC50 [14]?
Answer: Its IC50 is 23.5 µM.

Question: What about the viability at 2 µM (MCF7 [15]) of the same molecule?
Answer: The viability at 2 µM was 82.1%.

Question: What about the Activity (MCF7 [16]) of the same molecule?
Answer: The Activity was 5.6%.

Question: And the viability at 4 µM (MCF7 [17])?
Answer: The viability at 4 µM was 77.9%.

Question: And the Activity (MCF7 [18])?
Answer: Its Activity is 1.6%.

Question: And the Activity (MCF7 [19])?
Answer: Its Activity is 3.5%.
